Laboratory results reported in ChEMBL document CHEMBL1137637, “Quinuclidine derivatives as potential antiparasitics” (Antimicrob Agents Chemother, 2007).
Values after ≈ are worked out from the molar mass of the structure shown.

Experiments:
Leishmania amazonensis [1] = test: Inhibition of sterol biosynthesis in Leishmania mexicana amazonensis promastigotes assessed as reduction in endogenous cholesta-7,24-dien-3beta-ol level at 1 uM after 96 hrs by gas-liquid chromatography; type: functional; parameters: scale not given: the % may be the effect or the level left
Procedure, shortened: (§1)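 L. mexicana promastigotes exposed to compound for 96 h. Total lipids extracted and neutral sterols separated from polar lipids by silicic acid column chromatography. Sterols analysed by TLC and by quantitative capillary gas-liquid chromatography with mass spectrometry. Composition expressed as mass % of free sterols, compared with untreated control.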

Trypanosoma cruzi = test: Antitrypanosomal activity against trypomastigotes of Trypanosoma cruzi Tulahuen C2C4 containing lacZ gene in rat L6 cells after 4 days by chlorophenol red-beta-D-galactopyranoside/Nonidet assay; type: functional, organism-based; details: Tulahuen C2C4, L6, 96 h
Procedure, shortened: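 L-6 rat myoblasts seeded at 2,000 cells/well in RPMI 1640 with 10% FBS and 2 mM L-glutamine. After 24 h, 5,000 T. cruzi Tulahuen C2C4 lacZ trypomastigotes added with serial drug dilution. Incubated at 37°C in 5% CO2 for 4 days. CPRG/Nonidet substrate added and colour read at 540 nm after 2–4 h. IC50 from sigmoidal curve. Duplicate determinations.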

Leishmania amazonensis [2] = test: Inhibition of sterol biosynthesis in Leishmania mexicana amazonensis promastigotes assessed as reduction in endogenous cholesta-5,7,24-trien-3beta-ol level at 3 uM after 96 hrs by gas-liquid chromatography; type: functional; parameters: scale not given: the % may be the effect or the level left; procedure, shortened: as §1
Leishmania amazonensis [3] = test: Inhibition of sterol biosynthesis in Leishmania mexicana amazonensis promastigotes assessed as reduction in endogenous cholesta-7,24-dien-3beta-ol level at 3 uM after 96 hrs by gas-liquid chromatography; type: functional; parameters: scale not given: the % may be the effect or the level left; procedure, shortened: as §1
Leishmania amazonensis [4] = test: Inhibition of sterol biosynthesis in Leishmania mexicana amazonensis promastigotes assessed as reduction in endogenous episterol level at 1 uM after 96 hrs by gas-liquid chromatography; type: functional; parameters: scale not given: the % may be the effect or the level left; procedure, shortened: as §1
Leishmania amazonensis [5] = test: Inhibition of sterol biosynthesis in Leishmania mexicana amazonensis promastigotes assessed as reduction in exogenous cholesterol level at 3 uM after 96 hrs by gas-liquid chromatography; type: functional; parameters: scale not given: the % may be the effect or the level left; procedure, shortened: as §1
Leishmania amazonensis [6] = test: Inhibition of sterol biosynthesis in Leishmania mexicana amazonensis promastigotes assessed as reduction in exogenous cholesterol level at 10 uM after 96 hrs by gas-liquid chromatography; type: functional; parameters: scale not given: the % may be the effect or the level left; procedure, shortened: as §1
Leishmania amazonensis [7] = test: Inhibition of sterol biosynthesis in Leishmania mexicana amazonensis promastigotes assessed as reduction in exogenous cholesterol level at 1 uM after 96 hrs by gas-liquid chromatography; type: functional; parameters: scale not given: the % may be the effect or the level left; procedure, shortened: as §1
Plasmodium falciparum = test: Antiplasmodial activity after 48 hrs against chloroquine and pyrimethamine-resistant Plasmodium falciparum K1 in human erythrocytes by [3H]hypoxanthine uptake; type: functional, organism-based
Procedure, shortened: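 P. falciparum K1 in human red cells in RPMI 1640 with 5% Albumax, exposed to serial drug dilutions. Incubated 48 h at 37°C under reduced oxygen, then 0.5 μCi [³H]hypoxanthine per well for 24 h more. Cells harvested onto glass-fibre filters and counted by scintillation. Result expressed as % of untreated control, with IC50 from sigmoidal curve. Duplicate, plus an independent repeat for actives.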

Leishmania amazonensis [8] = test: Inhibition of sterol biosynthesis in Leishmania mexicana amazonensis promastigotes assessed as reduction in endogenous episterol level at 3 uM after 96 hrs by gas-liquid chromatography; type: functional; parameters: scale not given: the % may be the effect or the level left; procedure, shortened: as §1
Leishmania amazonensis [9] = test: Inhibition of sterol biosynthesis in Leishmania mexicana amazonensis promastigotes assessed as reduction in endogenous cholesta-5,7,24-trien-3beta-ol level at 1 uM after 96 hrs by gas-liquid chromatography; type: functional; parameters: scale not given: the % may be the effect or the level left; procedure, shortened: as §1
Leishmania amazonensis [10] = test: Antileishmanial activity against Leishmania mexicana amazonensis promastigotes by trypan blue exclusion method; type: functional, organism-based
Procedure, shortened: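 L. mexicana amazonensis promastigotes cultured in liver infusion-tryptose medium with lactalbumin and 10% FCS at 26°C, unagitated. Cultures started at 2 × 10⁶ cells/ml and drug added at 0.5–1 × 10⁷ cells/ml. Density counted by electronic particle counter and hemocytometer. Viability by trypan blue exclusion. Triplicate growth experiments.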

Leishmania amazonensis [11] = test: Inhibition of sterol biosynthesis in Leishmania mexicana amazonensis promastigotes assessed as reduction in endogenous 5-dehydro episterol level at 1 uM after 96 hrs by gas-liquid chromatography; type: functional; parameters: scale not given: the % may be the effect or the level left; procedure, shortened: as §1
L6 = test: Cytotoxicity against rat L6 cells after 72 hrs by resazurin assay; type: cell-based; details: L6, 72 h
Procedure, shortened: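 L-6 cells seeded at 4 × 10⁴ cells/ml in RPMI 1640 with 10% FBS and 2 mM L-glutamine. After 24 h, medium replaced with serial drug dilution and incubated for 72 h at 37°C in 5% CO2. Resazurin added for 2–4 h, fluorescence read at ex 536/em 588 nm. IC50 from sigmoidal curve. Duplicate, with an independent repeat for actives.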

[12] = test system: Trypanosoma brucei rhodesiense; test: Trypanocidal activity against Trypanosoma brucei rhodesiense STIB 900 bloodstream form after 72 hrs by resazurin assay; type: functional, organism-based; details: STIB 900, 72 h
Procedure, shortened: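 T. b. rhodesiense STIB 900 bloodstream forms in MEM with 2-mercaptoethanol and 15% heat-inactivated horse serum, with serial drug dilutions. Incubated 72 h at 37°C in 5% CO2. Resazurin added for 2–4 h more, fluorescence read at ex 536/em 588 nm. IC50 from sigmoidal curve. Duplicate, with an independent repeat for actives.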

Leishmania donovani = test: Antileishmanial activity against Leishmania donovani MHOM/ET/67/L82 axenic amastigotes after 72 hrs by resazurin assay; type: functional, organism-based; details: MHOM/ET/67/L82, 72 h
Procedure, shortened: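 L. donovani MHOM/ET/67/L82 amastigotes grown axenically at 37°C in synthetic minimal medium at pH 5.4 with 10% heat-inactivated FBS under 5% CO2. 1 × 10⁵ amastigotes per well with seven threefold dilutions, 30 to 0.041 μg/ml. After 72 h, resazurin added for 2–4 h more. Fluorescence read at ex 536/em 588 nm. IC50 taken from sigmoidal curve. Run in duplicate, with an independent repeat for actives.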

[13] = biological target: T1, Farnesyltransferase, putative (Leishmania major, UniProt Q4Q5W4); test: Inhibition of Leishmania major recombinant squalene synthase expressed in Escherichia coli by liquid scintillation counter
T1 sequence (Q4Q5W4 whole entry): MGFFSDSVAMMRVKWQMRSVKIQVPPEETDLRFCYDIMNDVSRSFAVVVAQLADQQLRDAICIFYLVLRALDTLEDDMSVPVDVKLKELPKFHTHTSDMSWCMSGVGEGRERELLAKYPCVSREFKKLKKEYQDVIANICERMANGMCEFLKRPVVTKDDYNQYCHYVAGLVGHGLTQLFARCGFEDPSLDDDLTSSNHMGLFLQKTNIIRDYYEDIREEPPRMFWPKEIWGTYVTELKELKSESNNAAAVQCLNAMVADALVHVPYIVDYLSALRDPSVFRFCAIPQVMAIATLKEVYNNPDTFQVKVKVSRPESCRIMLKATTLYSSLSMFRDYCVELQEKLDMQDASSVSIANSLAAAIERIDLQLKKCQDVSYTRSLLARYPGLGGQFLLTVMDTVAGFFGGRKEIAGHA
Procedure, shortened: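 Soluble E. coli extract expressing L. major SQS truncated by 16 N-terminal and 40 C-terminal residues. Buffer: 50 mM phosphate pH 7.4, 20 mM MgCl2, 5 mM CHAPS, 1% Tween 80, 10 mM DTT, BSA, 0.25 mM NADPH, and a glucose-6-phosphate/G6PDH regenerating system. Substrate 0.5 μM radiolabelled farnesyl pyrophosphate. Squalene band counted by scintillation. IC50 from hyperbolic plot of five concentrations in duplicate, usually run twice.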

Leishmania amazonensis [14] = test: Inhibition of sterol biosynthesis in Leishmania mexicana amazonensis promastigotes assessed as reduction in endogenous 5-dehydro episterol level at 3 uM after 96 hrs by gas-liquid chromatography; type: functional; parameters: scale not given: the % may be the effect or the level left; procedure, shortened: as §1
Leishmania amazonensis [15] = test: Inhibition of sterol biosynthesis in Leishmania mexicana amazonensis promastigotes assessed as reduction in exogenous cholesterol level at 0.3 uM after 96 hrs by gas-liquid chromatography; type: functional; parameters: scale not given: the % may be the effect or the level left
Procedure, shortened: (§2)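 Promastigotes grown in liver infusion-tryptose medium with lactalbumin and 10% fetal calf serum at 26°C, static; drug added at 0.5 × 10⁷ to 1 × 10⁷ cells/ml and cells exposed for 96 h. Total lipids extracted; neutral lipids separated from polar lipids by silicic acid column chromatography; free sterols quantified by capillary gas-liquid chromatography and mass spectrometry as mass % of total sterols.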

Leishmania amazonensis [16] = test: Inhibition of sterol biosynthesis in Leishmania mexicana amazonensis promastigotes assessed as reduction in endogenous episterol level at 0.1 uM after 96 hrs by gas-liquid chromatography; type: functional; parameters: scale not given: the % may be the effect or the level left; procedure, shortened: as §1
Leishmania amazonensis [17] = test: Inhibition of sterol biosynthesis in Leishmania mexicana amazonensis promastigotes assessed as reduction in endogenous episterol level at 0.3 uM after 96 hrs by gas-liquid chromatography; type: functional; parameters: scale not given: the % may be the effect or the level left; procedure, shortened: as §2
Squalene synthase [18] = biological target: T2, Squalene synthase (Homo sapiens, UniProt P37268); test: Inhibition of human recombinant squalene synthase expressed in Escherichia coli BL21(DE3 pLysS) up to 1 uM by liquid scintillation counter
T2 sequence (P37268 whole entry): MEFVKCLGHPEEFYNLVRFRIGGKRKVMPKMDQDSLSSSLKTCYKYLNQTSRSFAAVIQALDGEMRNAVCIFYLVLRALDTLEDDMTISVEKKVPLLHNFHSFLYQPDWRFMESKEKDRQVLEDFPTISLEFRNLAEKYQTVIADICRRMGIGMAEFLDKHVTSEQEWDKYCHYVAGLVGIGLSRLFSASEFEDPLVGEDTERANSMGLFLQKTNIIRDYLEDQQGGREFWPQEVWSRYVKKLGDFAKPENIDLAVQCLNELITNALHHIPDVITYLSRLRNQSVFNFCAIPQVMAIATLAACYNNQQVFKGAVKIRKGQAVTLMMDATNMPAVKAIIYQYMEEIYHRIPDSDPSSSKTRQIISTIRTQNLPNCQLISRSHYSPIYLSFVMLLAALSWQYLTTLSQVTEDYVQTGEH
Procedure, shortened: (§3)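 Human SQS in extracts of E. coli BL21(DE3 pLysS) carrying pHSS16, assayed under the same conditions as the L. major enzyme. Buffer: phosphate pH 7.4, MgCl2, CHAPS, Tween 80, DTT, BSA, and NADPH with a regenerating system. Substrate 0.5 μM radiolabelled farnesyl pyrophosphate. Squalene band radioactivity counted by scintillation.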

Leishmania amazonensis [19] = test: Inhibition of sterol biosynthesis in Leishmania mexicana amazonensis promastigotes assessed as reduction in endogenous 5-dehydro episterol level at 0.1 uM after 96 hrs by gas-liquid chromatography; type: functional; parameters: scale not given: the % may be the effect or the level left; procedure, shortened: as §1
Leishmania amazonensis [20] = test: Inhibition of sterol biosynthesis in Leishmania mexicana amazonensis promastigotes assessed as reduction in exogenous cholesterol level at 0.1 uM after 96 hrs by gas-liquid chromatography; type: functional; parameters: scale not given: the % may be the effect or the level left; procedure, shortened: as §1
Leishmania amazonensis [21] = test: Inhibition of sterol biosynthesis in Leishmania mexicana amazonensis promastigotes assessed as reduction in endogenous 5-dehydro episterol level at 0.3 uM after 96 hrs by gas-liquid chromatography; type: functional; parameters: scale not given: the % may be the effect or the level left; procedure, shortened: as §2
Leishmania amazonensis [22] = test: Inhibition of sterol biosynthesis in Leishmania mexicana amazonensis promastigotes assessed as reduction in endogenous 5-dehydro episterol level at 10 uM after 96 hrs by gas-liquid chromatography; type: functional; parameters: scale not given: the % may be the effect or the level left; procedure, shortened: as §1
Leishmania amazonensis [23] = test: Inhibition of sterol biosynthesis in Leishmania mexicana amazonensis promastigotes assessed as reduction in endogenous episterol level at 10 uM after 96 hrs by gas-liquid chromatography; type: functional; parameters: scale not given: the % may be the effect or the level left; procedure, shortened: as §1
Squalene synthase [24] = biological target: T2, Squalene synthase; test: Inhibition of human recombinant squalene synthase expressed in Escherichia coli BL21(DE3 pLysS) by liquid scintillation counter; procedure, shortened: as §3

Structure (SMILES)	IC50 (Trypanosoma cruzi)	Activity (Leishmania amazonensis [5])	Activity (Leishmania amazonensis [6])	IC50 (Plasmodium falciparum)	Activity (Leishmania amazonensis [8])	MIC (Leishmania amazonensis [10])	IC50 (L6)	IC50 [12]	IC50 (Leishmania donovani)	IC50 [13]	Activity (Leishmania amazonensis [14])	further results
OC[C@@H]1CC2CCN1C[C@@H]2C#Cc1ccc(-c2ccccc2)cc1 (stereo partly specified)	5.6 µM	25.2%	>99%	0.6 µM	9.3%	3 µM (≈ 0.952 µg/mL)	10.7 µM	1.2 µM	18.5 µM	> 1 µM	33.7%	Activity (Leishmania amazonensis [1]): 7.2%; Activity (Leishmania amazonensis [2]): 24.8%; Activity (Leishmania amazonensis [3]): 7%; Activity (Leishmania amazonensis [4]): 4.4%; Activity (Leishmania amazonensis [7]): 10.3%; Activity (Leishmania amazonensis [9]): 41.7%; Activity (Leishmania amazonensis [11]): 36.4%
C(=C1/CN2CCC1CC2)/c1ccc(-c2ccccc2)cc1	1.8 µM	–	–	3.1 µM	–	0.3 µM (≈ 0.0826 µg/mL)	13.4 µM	0.7 µM	41.3 µM	> 1 µM	–	Activity (Leishmania amazonensis [15]): 36.7%; Activity (Leishmania amazonensis [16]): 42.2%; Activity (Leishmania amazonensis [17]): 33.3%; IC50 (Squalene synthase [18]): Not Active; Activity (Leishmania amazonensis [19]): 26.4%; Activity (Leishmania amazonensis [20]): 31.4%; Activity (Leishmania amazonensis [21]): 18.1%
CCOC(=O)Cc1ccc(C#CC2(O)CN3CCC2CC3)cc1 (stereo unspecified)	25.6 µM	28.4%	62.3%	10 µM	23%	10 µM (≈ 3.13 µg/mL)	> 287 µM	258 µM	17.3 µM	0.97 µM	48.6%	Activity (Leishmania amazonensis [22]): 18.9%; Activity (Leishmania amazonensis [23]): 18.8%; IC50 (Squalene synthase [24]): 0.66 µM
